In brackets after ≈: the same amount, converted by molar mass. Activity calls are given as the source filed them. The calls are words filed in the database; no cut-off is given here.
Key:
Botrytis cinerea [1] = assay: Antifungal activity against highly fenhexamid-resistant Botrytis cinerea MK3-9 assessed as inhibition of germ tube elongation after 24 hrs; assay type: functional, organism-based; conditions: MK3-9, 24 h
Botrytis cinerea [2] = assay: Antifungal activity against moderately to slightly fenhexamid-resistant Botrytis cinerea 05-1.27 assessed as inhibition of germ tube elongation after 24 hrs; assay type: functional, organism-based; conditions: 05-1.27, 24 h
Botrytis cinerea [3] = assay: Antifungal activity against moderately to slightly fenhexamid-resistant Botrytis cinerea 202 assessed as inhibition of germ tube elongation after 24 hrs; assay type: functional, organism-based; conditions: Botrytis cinerea, 202, 24 h
Botrytis cinerea [4] = assay: Antifungal activity against moderately to slightly fenhexamid-resistant Botrytis cinerea 286 assessed as inhibition of germ tube elongation after 24 hrs; assay type: functional, organism-based; conditions: Botrytis cinerea, 286, 24 h
Botrytis cinerea [5] = assay: Antifungal activity against moderately to slightly fenhexamid-resistant Botrytis cinerea 365 assessed as inhibition of germ tube elongation after 24 hrs; assay type: functional, organism-based; conditions: Botrytis cinerea, 365, 24 h
Botrytis cinerea [6] = assay: Antifungal activity against moderately to slightly fenhexamid-resistant Botrytis cinerea 452 assessed as inhibition of germ tube elongation after 24 hrs; assay type: functional, organism-based; conditions: Botrytis cinerea, 452, 24 h
Botrytis cinerea [7] = assay: Antifungal activity against moderately to slightly fenhexamid-resistant Botrytis cinerea 453a assessed as inhibition of germ tube elongation after 24 hrs; assay type: functional, organism-based
Botrytis cinerea [8] = assay: Antifungal activity against moderately to slightly fenhexamid-resistant Botrytis cinerea 453b assessed as inhibition of germ tube elongation after 24 hrs; assay type: functional, organism-based
Botrytis cinerea [9] = assay: Antifungal activity against fenhexamid-senistive Botrytis cinerea SAS405 assessed as inhibition of mycelium growth measured over 5 days; assay type: functional, organism-based; conditions: SAS405, 120 h
Botrytis cinerea [10] = assay: Antifungal activity against fenhexamid-senistive Botrytis cinerea SAS56 assessed as inhibition of mycelium growth measured over 5 days; assay type: functional, organism-based; conditions: SAS56, 120 h
Botrytis cinerea [11] = assay: Antifungal activity against highly fenhexamid-resistant Botrytis cinerea 1837 assessed as inhibition of mycelium growth measured over 5 days; assay type: functional, organism-based; conditions: Botrytis cinerea, 1837, 120 h
Botrytis cinerea [12] = assay: Antifungal activity against highly fenhexamid-resistant Botrytis cinerea 05-190 assessed as inhibition of mycelium growth measured over 5 days; assay type: functional, organism-based; conditions: 05-190, 120 h
Botrytis cinerea [13] = assay: Antifungal activity against highly fenhexamid-resistant Botrytis cinerea 05-PV Reims assessed as inhibition of mycelium growth measured over 5 days; assay type: functional, organism-based; conditions: 120 h
Botrytis cinerea [14] = assay: Antifungal activity against highly fenhexamid-resistant Botrytis cinerea 118 assessed as inhibition of mycelium growth measured over 5 days; assay type: functional, organism-based; conditions: Botrytis cinerea, 118, 120 h
Botrytis cinerea [15] = assay: Antifungal activity against highly fenhexamid-resistant Botrytis cinerea 264 assessed as inhibition of mycelium growth measured over 5 days; assay type: functional, organism-based; conditions: Botrytis cinerea, 264, 120 h
Botrytis cinerea [16] = assay: Antifungal activity against highly fenhexamid-resistant Botrytis cinerea 379a assessed as inhibition of mycelium growth measured over 5 days; assay type: functional, organism-based; conditions: 120 h
Botrytis cinerea [17] = assay: Antifungal activity against highly fenhexamid-resistant Botrytis cinerea 506b assessed as inhibition of mycelium growth measured over 5 days; assay type: functional, organism-based; conditions: 120 h
Botrytis cinerea [18] = assay: Antifungal activity against highly fenhexamid-resistant Botrytis cinerea 520b assessed as inhibition of mycelium growth measured over 5 days; assay type: functional, organism-based; conditions: 120 h
Botrytis cinerea [19] = assay: Antifungal activity against moderately to slightly fenhexamid-resistant Botrytis cinerea 05-1.27 assessed as inhibition of mycelium growth measured over 5 days; assay type: functional, organism-based; conditions: 05-1.27, 120 h
Botrytis cinerea [20] = assay: Antifungal activity against moderately to slightly fenhexamid-resistant Botrytis cinerea 05-ABA assessed as inhibition of mycelium growth measured over 5 days; assay type: functional, organism-based; conditions: 120 h
Botrytis cinerea [21] = assay: Antifungal activity against moderately to slightly fenhexamid-resistant Botrytis cinerea 57 assessed as inhibition of mycelium growth measured over 5 days; assay type: functional, organism-based; conditions: Botrytis cinerea, 57, 120 h
Botrytis cinerea [22] = assay: Antifungal activity against moderately to slightly fenhexamid-resistant Botrytis cinerea 202 assessed as inhibition of mycelium growth measured over 5 days; assay type: functional, organism-based; conditions: Botrytis cinerea, 202, 120 h
Botrytis cinerea [23] = assay: Antifungal activity against moderately to slightly fenhexamid-resistant Botrytis cinerea 221 assessed as inhibition of mycelium growth measured over 5 days; assay type: functional, organism-based; conditions: Botrytis cinerea, 221, 120 h
Botrytis cinerea [24] = assay: Antifungal activity against Botrytis cinerea 1837 expressing erg27 HydR3+ alleles assessed as appearance of dense mycelium up to 20 ug/ml; assay type: functional, organism-based
Summary of the method: (§1)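 Spores of parental strains were spread on YSS (synthetic complete) medium containing fenhexamid at several concentrations, without hygromycin B. Growth was scored after 7 days at 21°C.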

Botrytis cinerea [25] = assay: Antifungal activity against Botrytis cinerea 223b expressing erg27 HydR3+ alleles assessed as appearance of dense mycelium up to 20 ug/ml; assay type: functional, organism-based; summary of the method: as §1
Botrytis cinerea [26] = assay: Antifungal activity against Botrytis cinerea B05.10 harboring TELerg F412S mutant assessed as appearance of mycelium growth up to 20 ug/ml; assay type: functional
Summary of the method: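 B05.10 transformants carrying the erg27 allele on the pFTELerg plasmid were grown on rich medium with hygromycin B until conidiation. Spores were spread on YSS (synthetic complete) medium with 50 µg ml–1 hygromycin B and fenhexamid at 1 to 20 µg ml–1. After 7 days at 21°C, spores developing mycelium were scored under the microscope.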

Botrytis cinerea [27] = assay: Antifungal activity against Botrytis cinerea 286 harboring TELerg S336C mutant at 1 ug/ml relative to wild-type; assay type: functional, organism-based
Summary of the method: (§2)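 In the dominance test, the recipient strains 453b and 286 were transformed with different erg27 alleles. Spores of the transformants were grown on YSS medium containing fenhexamid at different concentrations and 50 µg ml–1 hygromycin B. Parental strains were grown without hygromycin. Growth was scored after 7 days at 21°C.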

Botrytis cinerea [28] = assay: Antifungal activity against HydR3 deficient Botrytis cinerea 453 harboring TELerg F412I mutant at 2 ug/ml relative to wild-type; assay type: functional, organism-based; summary of the method: as §2
Botrytis cinerea [29] = assay: Antifungal activity against Botrytis cinerea 286 harboring TELerg S336C mutant at 2 ug/ml relative to wild-type; assay type: functional, organism-based; summary of the method: as §2
Botrytis cinerea [30] = assay: Antifungal activity against HydR3 deficient Botrytis cinerea 453 harboring TELerg F412I mutant at 5 ug/ml relative to wild-type; assay type: functional, organism-based; summary of the method: as §2
Botrytis cinerea [31] = assay: Antifungal activity against HydR3 deficient Botrytis cinerea 453 harboring TELerg N369D mutant at 10 ug/ml relative to wild-type; assay type: functional, organism-based; summary of the method: as §2
Botrytis cinerea [32] = assay: Antifungal activity against HydR3 deficient Botrytis cinerea 453 harboring TELerg F412I mutant at 10 ug/ml relative to wild-type; assay type: functional, organism-based; summary of the method: as §2
Botrytis cinerea [33] = assay: Antifungal activity against Botrytis cinerea 286 harboring TELerg S336C mutant at 10 ug/ml relative to wild-type; assay type: functional, organism-based; summary of the method: as §2
Botrytis cinerea [34] = assay: Antifungal activity against highly fenhexamid-resistant Botrytis cinerea 1837 assessed as inhibition of germ tube elongation after 24 hrs; assay type: functional, organism-based; conditions: Botrytis cinerea, 1837, 24 h
Botrytis cinerea [35] = assay: Antifungal activity against highly fenhexamid-resistant Botrytis cinerea 05-221 assessed as inhibition of germ tube elongation after 24 hrs; assay type: functional, organism-based; conditions: 05-221, 24 h
Botrytis cinerea [36] = assay: Antifungal activity against highly fenhexamid-resistant Botrytis cinerea 05-PV Reims assessed as inhibition of germ tube elongation after 24 hrs; assay type: functional, organism-based
Botrytis cinerea [37] = assay: Antifungal activity against highly fenhexamid-resistant Botrytis cinerea 214 assessed as inhibition of germ tube elongation after 24 hrs; assay type: functional, organism-based; conditions: Botrytis cinerea, 214, 24 h
Botrytis cinerea [38] = assay: Antifungal activity against highly fenhexamid-resistant Botrytis cinerea 264 assessed as inhibition of germ tube elongation after 24 hrs; assay type: functional, organism-based; conditions: Botrytis cinerea, 264, 24 h
Botrytis cinerea [39] = assay: Antifungal activity against highly fenhexamid-resistant Botrytis cinerea 506a assessed as inhibition of germ tube elongation after 24 hrs; assay type: functional, organism-based
Botrytis cinerea [40] = assay: Antifungal activity against highly fenhexamid-resistant Botrytis cinerea 520a assessed as inhibition of germ tube elongation after 24 hrs; assay type: functional, organism-based

With `CC1(C(=O)Nc2ccc(O)c(Cl)c2Cl)CCCCC1` [FENHEXAMID] the EC50 (Botrytis cinerea [1]) was > 5 µg/mL, the EC50 (Botrytis cinerea [2]) was 2.5 µg/mL (≈ 8.27 µM) and the EC50 (Botrytis cinerea [3]) was 2 µg/mL (≈ 6.62 µM). It also gave an EC50 (Botrytis cinerea [4]) of 4 µg/mL (≈ 13.2 µM), an EC50 (Botrytis cinerea [5]) of 2 µg/mL (≈ 6.62 µM) and an EC50 (Botrytis cinerea [6]) of 2.5 µg/mL (≈ 8.27 µM). The EC50 (Botrytis cinerea [7]) was 3 µg/mL (≈ 9.93 µM), the EC50 (Botrytis cinerea [8]) was 2 µg/mL (≈ 6.62 µM) and the EC50 (Botrytis cinerea [9]) was < 0.1 µg/mL. The EC50 (Botrytis cinerea [10]) was < 0.1 µg/mL, the EC50 (Botrytis cinerea [11]) was > 10 µg/mL and the EC50 (Botrytis cinerea [12]) was > 10 µg/mL. For the same compound, the EC50 (Botrytis cinerea [13]) was > 10 µg/mL, the EC50 (Botrytis cinerea [14]) was > 10 µg/mL and the EC50 (Botrytis cinerea [15]) was > 10 µg/mL. The EC50 (Botrytis cinerea [16]) was > 10 µg/mL, the EC50 (Botrytis cinerea [17]) was > 10 µg/mL and the EC50 (Botrytis cinerea [18]) was 3 µg/mL (≈ 9.93 µM). The EC50 (Botrytis cinerea [19]) was 0.2 µg/mL (≈ 0.662 µM), the EC50 (Botrytis cinerea [20]) was 0.2 µg/mL (≈ 0.662 µM) and the EC50 (Botrytis cinerea [21]) was < 0.3 µg/mL. The EC50 (Botrytis cinerea [22]) was < 0.3 µg/mL, the EC50 (Botrytis cinerea [23]) was 0.2 µg/mL (≈ 0.662 µM) and the Activity (Botrytis cinerea [24]) was “inactive”. For the same compound, the Activity (Botrytis cinerea [25]) was “inactive”, the Activity (Botrytis cinerea [26]) was 10% and the Activity (Botrytis cinerea [27]) was “inactive”. For the same compound, the Activity (Botrytis cinerea [28]) was “inactive”, the Activity (Botrytis cinerea [29]) was “inactive” and the Activity (Botrytis cinerea [30]) was “inactive”. For the same compound, the Activity (Botrytis cinerea [31]) was “inactive”, the Activity (Botrytis cinerea [32]) was “inactive” and the Activity (Botrytis cinerea [33]) was “inactive”. The EC50 (Botrytis cinerea [34]) was > 10 µg/mL, the EC50 (Botrytis cinerea [35]) was > 10 µg/mL and the EC50 (Botrytis cinerea [36]) was > 10 µg/mL. For the same compound, the EC50 (Botrytis cinerea [37]) was 10 µg/mL (≈ 33.1 µM), the EC50 (Botrytis cinerea [38]) was > 10 µg/mL and the EC50 (Botrytis cinerea [39]) was > 10 µg/mL. For the same compound, the EC50 (Botrytis cinerea [40]) was 10 µg/mL (≈ 33.1 µM).

From ChEMBL document CHEMBL1687714, “Genetic analysis of fenhexamid-resistant field isolates of the phytopathogenic fungus Botrytis cinerea” (Antimicrob Agents Chemother, 2008)
